Experimental data reported in ChEMBL document CHEMBL2040835, “Disubstituted Bis-THF Moieties as New P2 Ligands in Nonpeptidal HIV-1 Protease Inhibitors” (ACS Med Chem Lett, 2011).

Assays:
[1] = system: Human immunodeficiency virus 1; test: Antiviral activity against Human immunodeficiency virus 1 isolate M3 expressing protease L10I, K20R, M36I, G48V, I62V, A71V, V82A, I93L mutant infected in human MT4 cells; format: functional, organism-based; conditions: Human immunodeficiency virus 1, isolate M3, MT4
[2] = system: Human immunodeficiency virus 1; test: Antiviral activity against Human immunodeficiency virus 1 3B expressing wild-type protease infected in human MT4 cells; format: functional, organism-based
How it was run: (§1)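 Cell-based antiviral assay in MT4 cells infected with wild-type HIV-1 IIIB, read as EC50. Run in quadruplicate. It was also repeated in the presence of 50% human serum as an indicator of plasma protein binding.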

[3] = system: Human immunodeficiency virus 1; test: Antiviral activity against Human immunodeficiency virus 1 isolate M2 expressing protease L10I, I13V, M46I, I50V, L63P, L76V mutant infected in human MT4 cells; format: functional, organism-based; conditions: Human immunodeficiency virus 1, isolate M2, MT4
How it was run: (§2)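 Cell-based antiviral assay in MT4 cells infected with a multi-PI-resistant HIV-1 mutant carrying clinically observed primary protease mutations. EC50 determined, with all assays run in quadruplicate.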

[4] = system: Human immunodeficiency virus 1; test: Antiviral activity against Human immunodeficiency virus 1 3B expressing wild-type protease infected in human MT4 cells in presence of 50% human serum; format: functional, organism-based; how it was run: as §1
[5] = Selectivity index, ratio of CC50 for human MT4 cells to EC50 for Human immunodeficiency virus 1 3B; format: toxicity, cell-based
How it was run: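 Selectivity index is calculated as CC50 divided by EC50 against HIV-1 IIIB in the cell-based assay.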

[6] = system: Human immunodeficiency virus 1; test: Antiviral activity against Human immunodeficiency virus 1 isolate M1 expressing protease L10I, M46I, I64V, I84V, L90M, I93L mutant infected in human MT4 cells; format: functional, organism-based; conditions: Human immunodeficiency virus 1, isolate M1, MT4; how it was run: as §2
[7] = system: Human immunodeficiency virus 1; test: Selectivity index, ratio of EC50 for Human immunodeficiency virus 1 isolate M1 expressing protease L10I, M46I, I64V, I84V, L90M, I93L mutant to EC50 for Human immunodeficiency virus 1 3B expressing wild-type protease; format: functional
How it was run: (§3)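 Fold change is the EC50 against the multi-PI-resistant mutant divided by the EC50 against wild-type HIV-1 IIIB. Both EC50s come from cell-based assays in MT4 cells run in quadruplicate.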

[8] = system: Human immunodeficiency virus 1; test: Selectivity index, ratio of EC50 for Human immunodeficiency virus 1 isolate M3 expressing protease L10I, K20R, M36I, G48V, I62V, A71V, V82A, I93L mutant to EC50 for Human immunodeficiency virus 1 3B expressing wild-type protease; format: functional; how it was run: as §3
[9] = Cytotoxicity against human MT4 cells; format: cell-based
[10] = system: Human immunodeficiency virus 1; test: Selectivity index, ratio of EC50 for Human immunodeficiency virus 1 isolate M2 expressing protease L10I, I13V, M46I, I50V, L63P, L76V mutant to EC50 for Human immunodeficiency virus 1 3B expressing wild-type protease; format: functional; how it was run: as §3
Protease = Protease (Human immunodeficiency virus 1, UniProt Q9YQ12); test: Inhibition of Human immunodeficiency virus 1 3B protease
[11] = Ratio of EC50 for Human immunodeficiency virus 1 3B expressing wild-type protease to IC50 for Human immunodeficiency virus 1 3B protease

Chain of Protease (Q9YQ12 whole entry): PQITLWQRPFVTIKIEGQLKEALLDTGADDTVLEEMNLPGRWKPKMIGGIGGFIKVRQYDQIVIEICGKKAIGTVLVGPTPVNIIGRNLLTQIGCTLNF

| SMILES | EC50 [1] [nM] | EC50 [2] [nM] | EC50 [3] [nM] | EC50 [4] [nM] | selectivity ratio [5] | EC50 [6] [nM] | Ratio EC50 [7] | Ratio EC50 [8] | CC50 [9] [nM] | Ratio EC50 [10] | IC50 (Protease) [nM] | Ratio [11] |
| --- | --- | --- | --- | --- | --- | --- | --- | --- | --- | --- | --- | --- |
| COC(=O)N[C@H](C(=O)N[C@@H](Cc1ccccc1)[C@@H](O)CN(Cc1ccc(-c2ccccn2)cc1)NC(=O)[C@@H](NC(=O)OC)C(C)(C)C)C(C)(C)C [ATAZANAVIR] | 60.5 | 6.9 | 3.2 | 13.3 | > 2000 | 58 | 8.4 | 8.8 | > 9800 | 0.5 |  |  |
| CNc1nc2ccc(S(=O)(=O)N(CC(C)C)C[C@@H](O)[C@H](Cc3ccccc3)NC(=O)O[C@H]3CO[C@H]4OC[C@H](OCc5ccccc5F)[C@H]43)cc2o1 | 0.9 | 0.7 | 2.1 | 4 | > 2000 | 1.3 | 2 | 1.3 | > 9800 | 3.1 |  |  |
| CC(C)CN(C[C@@H](O)[C@H](Cc1ccccc1)NC(=O)O[C@H]1CO[C@H]2OCC[C@H]21)S(=O)(=O)c1ccc(N)cc1 | 2.3 | 6.6 | 51 | 17.2 |  | 11.3 |  |  | > 9800 |  |  |  |
| CNc1nc2ccc(S(=O)(=O)N(CC(C)C)C[C@@H](O)[C@H](Cc3ccccc3)NC(=O)O[C@H]3CO[C@H]4OC[C@H](OCc5ccc(F)cc5)[C@H]43)cc2o1 | 1 | 0.6 | 2.3 | 4 | > 2000 | 1.1 | 1.8 | 1.6 | > 9800 | 3.8 |  |  |
| CC(C)CN(C[C@@H](O)[C@H](Cc1ccccc1)NC(=O)O[C@H]1CO[C@H]2OC[C@H](OCc3ccccc3)[C@H]21)S(=O)(=O)c1ccc(N)cc1 | 1.7 | 1.5 | 18 | 12.1 | > 2000 | 4.7 | 3.1 | 1.1 | > 9800 | 12 | 3.5 |  |
| COCCO[C@H]1CO[C@@H]2OC[C@H](OC(=O)N[C@@H](Cc3ccccc3)[C@H](O)CN(CC(C)C)S(=O)(=O)c3ccc(N)cc3)[C@@H]21 | 6.8 | 15.5 | 71.4 | 37 | > 2000 | 11.9 | 0.8 | 0.4 | > 9800 | 4.6 | 2.5 |  |
| CNc1nc2ccc(S(=O)(=O)N(CC(C)C)C[C@@H](O)[C@H](Cc3ccccc3)NC(=O)O[C@H]3CO[C@H]4OC[C@H](OCCOC)[C@H]43)cc2o1 | 4.3 | 8.6 | 10.8 | 24 | > 2000 | 6.9 | 0.8 | 0.5 | > 9800 | 1.3 | 1.5 |  |
| Cc1cccc(C)c1OCC(=O)N[C@@H](Cc1ccccc1)[C@@H](O)C[C@H](Cc1ccccc1)NC(=O)[C@H](C(C)C)N1CCCNC1=O [LOPINAVIR] |  | 13.9 | 307 | 63.2 |  | 115 |  |  | > 9800 |  |  |  |
| CC(C)CN(C[C@@H](O)[C@H](Cc1ccccc1)NC(=O)O[C@H]1CO[C@H]2OC[C@H](Oc3ccccc3)[C@H]21)S(=O)(=O)c1ccc(N)cc1 | 6.5 | 8.9 | 249 | 47.2 | > 2000 | 32.5 | 3.7 | 0.7 | > 9800 | 28 |  |  |
| CNc1nc2ccc(S(=O)(=O)N(CC(C)C)C[C@@H](O)[C@H](Cc3ccccc3)NC(=O)O[C@H]3CO[C@H]4OC[C@H](O)[C@H]43)cc2o1 | 104 | 138 | 108 | 446 |  | 125 | 0.9 | 0.8 |  | 0.8 |  |  |
| CNc1nc2ccc(S(=O)(=O)N(CC(C)C)C[C@@H](O)[C@H](Cc3ccccc3)NC(=O)O[C@H]3CO[C@H]4OC[C@H](OCc5ccc(F)cc5F)[C@H]43)cc2o1 | 0.7 | 0.6 | 2.3 | 5.4 | > 2000 | 1.1 | 2 | 1.3 | > 9800 | 4.1 |  |  |
| CNc1nc2ccc(S(=O)(=O)N(CC(C)C)C[C@@H](O)[C@H](Cc3ccccc3)NC(=O)O[C@H]3CO[C@H]4OC[C@H](OCc5ccccc5)[C@H]43)cc2o1 | 1 | 0.8 | 3.4 | 3.7 | > 2000 | 1.7 | 2.2 | 1.3 | > 9800 | 4.5 |  |  |
| CC(C)CN(C[C@@H](O)[C@H](Cc1ccccc1)NC(=O)O[C@H]1CO[C@H]2OC[C@H](O)[C@H]21)S(=O)(=O)c1ccc(N)cc1 | 40.4 | 773 | 204 | 814 |  | 112 | 0.1 | <0.1 |  | 0.3 | 2.9 | 250 |
| CNc1nc2ccc(S(=O)(=O)N(CC(C)C)C[C@@H](O)[C@H](Cc3ccccc3)NC(=O)O[C@H]3CO[C@H]4OC[C@H](OCc5cccc(F)c5)[C@H]43)cc2o1 | 0.8 | 0.6 | 1.7 | 3.7 | > 2000 | 0.8 | 1.2 | 1.3 | > 9800 | 2.7 |  |  |
| CNc1nc2ccc(S(=O)(=O)N(CC(C)C)C[C@@H](O)[C@H](Cc3ccccc3)NC(=O)O[C@H]3CO[C@H]4OCC[C@H]43)cc2o1 | 0.9 | 2.3 | 3.2 | 8.3 | > 2000 | 2.7 | 1.2 | 0.4 | > 9800 | 1.4 |  |  |
| CNc1nc2ccc(S(=O)(=O)N(CC(C)C)C[C@@H](O)[C@H](Cc3ccccc3)NC(=O)O[C@H]3CO[C@H]4OC[C@H](OCOC)[C@H]43)cc2o1 | 1.9 | 3.4 | 11.2 | 7 | > 2000 | 5 | 1.2 | 0.7 | > 9800 | 2.4 |  |  |
| CNc1nc2ccc(S(=O)(=O)N(CC(C)C)C[C@@H](O)[C@H](Cc3ccccc3)NC(=O)O[C@H]3CO[C@H]4OC[C@H](OCSC)[C@H]43)cc2o1 | 2.2 | 1.3 | 9.3 | 6.7 | > 2000 | 3.9 | 3 | 1.7 | > 9800 | 7.1 |  |  |
